Assay results reported in publication PMC2646117 (Cell host & microbe, 2008).
Like-named read-outs stand apart in the source and are kept apart here.

What was measured:
P. falciparum 3D7 = assay type: cell-based; settings: Plasmodium falciparum, 3D7, read-out: mean IC50
P. falciparum Dd2 = assay type: cell-based; settings: Plasmodium falciparum, DD2, read-out: mean IC50
[1] = system: P. berghei (KBG-173 line); assay type: in vivo; settings: for parasitemia on day 6 post-infection: three days twice-daily divided dose
PffabI(A217V)^Dd2 = assay: Drug susceptibility assay, transgenic line; assay type: cell-based, P. falciparum; settings: Plasmodium falciparum
PffabI(WT)^Dd2 = assay: Drug susceptibility assay, transgenic line; assay type: cell-based, P. falciparum; settings: Plasmodium falciparum
Dd2^attB = assay: Drug susceptibility assay, parental line; assay type: cell-based, P. falciparum; settings: Plasmodium falciparum
PffabI(A217V)^3D7 = assay: Drug susceptibility assay, transgenic line; assay type: cell-based, P. falciparum; settings: Plasmodium falciparum
PffabI(WT)^3D7 = assay: Drug susceptibility assay, transgenic line; assay type: cell-based, P. falciparum; settings: Plasmodium falciparum
3D7^attB = assay: Drug susceptibility assay, parental line; assay type: cell-based, P. falciparum; settings: Plasmodium falciparum
PfΔfabI^1 = assay: Drug susceptibility assay, pffabI knockout clone; assay type: cell-based, P. falciparum; settings: Plasmodium falciparum, read-out: IC50 (mean ± SEM)
PfΔfabI^2 = assay: Drug susceptibility assay, pffabI knockout clone; assay type: cell-based, P. falciparum; settings: Plasmodium falciparum, read-out: IC50 (mean ± SEM)
PbΔfabI = assay: Ex vivo drug susceptibility assay, P. berghei asexual blood stages; assay type: cell-based; settings: Plasmodium berghei
PbfabI^Rec = assay: Ex vivo drug susceptibility assay, P. berghei asexual blood stages; assay type: cell-based; settings: Plasmodium berghei
In short: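 Ex vivo growth of P. berghei asexual blood-stage parasites exposed to the test compound was measured by [³H]-hypoxanthine assay. IC50 was calculated by linear regression. Each compound was tested in duplicate on at least two separate occasions.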

ANKA = assay: Ex vivo drug susceptibility assay, P. berghei asexual blood stages; assay type: cell-based; settings: Plasmodium berghei
P. berghei = settings: SC, 3 mg/kg/day, four days; ref Surolia and Surolia, 2001; cited from earlier work
recombinant PfFabI A217V = recombinant PfFabI A217V versus wild type; ref Kapoor et al., 2004; cited from earlier work

SMILES: Oc1cc(Cl)ccc1Oc1ccc(Cl)cc1Cl [triclosan, 5-chloro-2-(2,4-dichlorophenoxy)phenol]
- IC50 (P. falciparum 3D7): 1800 nM
- parasitemia at doses above 128 mg/kg/day ([1]; PO or SC, doses higher than 128 mg/kg/day): failed to further suppress the parasitemias
- survival times ([1]; PO, 64 mg/kg/day): slight extension in survival times
- survival rate at day 31 ([1]; PO, 128 mg/kg/day): 30%
- parasitemia on day 6 post-infection ([1]; PO, 128 mg/kg/day, placebo control 61%): 27%
- survival rate at day 31 ([1]; PO, 256 mg/kg/day): 30%
- mortality / overall survival (toxicity) ([1]; PO, 512 mg/kg/day): some early mortality and decreased overall survival rates
- survival ([1]; SC route, 16 to 512 mg/kg/day): ≤ 50%
- parasitemia on day 6 post-infection ([1]; SC, 128 mg/kg/day, placebo control 57%): 13%
- IC50 (Dd2^attB; DD2, read-out: IC50 (mean±SEM)): 3100 ± 700 nM
- IC90 (Dd2^attB; DD2, read-out: IC90 (mean±SEM)): 7200 ± 700 nM
- IC90 (3D7^attB; 3D7, read-out: IC90 (mean±SEM)): 4800 ± 600 nM
- IC50 (PfΔfabI^1): 2200 ± 200 nM
- IC50 (PfΔfabI^2): 2400 ± 300 nM
- IC50 (PbΔfabI; read-out: IC50 (means±SEM)): 1400 ± 100 nM
- IC50 (PbfabI^Rec; read-out: IC50 (means±SEM)): 1500 ± 200 nM
- IC50 (ANKA; read-out: IC50 (means±SEM)): 1200 ± 100 nM
- suppression of P. berghei parasitemia (P. berghei): 75%
- decrease in binding affinity conferred by A217V mutation (recombinant PfFabI A217V): 7,000 fold

SMILES: CCN(CC)CCCC(C)Nc1ccnc2cc(Cl)ccc12 (centres unmarked) [chloroquine]
- IC50 (PbΔfabI): 11 ± 0.1 nM
- IC50 (PbfabI^Rec): 13 ± 0.6 nM
- IC50 (ANKA): 10.4 ± 0.3 nM
